In paper PMC5084670 (Cancer Science, 2016):

Experiment: Phase I dose-escalation study: safety, adverse events
Assay type: in vivo, human
In short: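 Oral test compound was given once daily in 28-day cycles after a 7-day single-dose run-in, in Japanese and Hong Kong/Taiwan groups escalated separately. Toxicity was graded by CTCAE v3.0 using laboratory tests, physical examination, vital signs, weight and periodic ECG. DLTs were grade 3–4 events over the run-in plus cycle 1. MTD was set by an adaptive Bayesian logistic regression model with overdose control.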

[1] = group 2, 400 mg q.d. (n = 12), All grades
[2] = group 2, 400 mg q.d. (n = 12), Grade 3
[3] = group 2, 400 mg q.d. (n = 12), Grade 4
[4] = group 2, 600 mg q.d. (n = 8), All grades
[5] = group 2, 600 mg q.d. (n = 8), Grade 3
[6] = group 2, 600 mg q.d. (n = 8), Grade 4
[7] = group 2, 800 mg q.d. (n = 4), All grades
[8] = group 2, 800 mg q.d. (n = 4), Grade 3
[9] = group 2, 800 mg q.d. (n = 4), Grade 4
[10] = group 2, All patients (n = 24), All grades
[11] = group 2, All patients (n = 24), Grade 3
[12] = group 2, All patients (n = 24), Grade 4

Cc1c(C(=O)Nc2ccc(N3C[C@@H](C)O[C@@H](C)C3)nc2)cccc1-c1ccc(OC(F)(F)F)cc1 [Sonidegib]
Dysgeusia (drug-related adverse event) [1]: 2 (17) n (%) | Fatigue (drug-related adverse event) [1]: 4 (33) n (%) | Hepatic function abnormal (drug-related adverse event) [1]: 2 (17) n (%) | Muscular weakness (drug-related adverse event) [1]: 0 (0) n (%) | Myalgia (drug-related adverse event) [1]: 2 (17) n (%) | Nausea (drug-related adverse event) [1]: 0 (0) n (%) | Pyrexia (drug-related adverse event) [1]: 0 (0) n (%) | Vomiting (drug-related adverse event) [1]: 0 (0) n (%) | Blood creatine kinase increased (drug-related adverse event) [2]: 1 (8) n (%) | Decreased appetite (drug-related adverse event) [2]: 0 (0) n (%) | Diarrhea (drug-related adverse event) [2]: 0 (0) n (%) | Dizziness (drug-related adverse event) [2]: 0 (0) n (%) | Dysgeusia (drug-related adverse event) [2]: 0 (0) n (%) | Fatigue (drug-related adverse event) [2]: 0 (0) n (%) | Hepatic function abnormal (drug-related adverse event) [2]: 0 (0) n (%) | Muscular weakness (drug-related adverse event) [2]: 0 (0) n (%) | Myalgia (drug-related adverse event) [2]: 0 (0) n (%) | Nausea (drug-related adverse event) [2]: 0 (0) n (%) | Pyrexia (drug-related adverse event) [2]: 0 (0) n (%) | Vomiting (drug-related adverse event) [2]: 0 (0) n (%) | Blood creatine kinase increased (drug-related adverse event) [3]: 1 (8) n (%) | Decreased appetite (drug-related adverse event) [3]: 0 (0) n (%) | Diarrhea (drug-related adverse event) [3]: 0 (0) n (%) | Dizziness (drug-related adverse event) [3]: 0 (0) n (%) | Dysgeusia (drug-related adverse event) [3]: 0 (0) n (%) | Fatigue (drug-related adverse event) [3]: 0 (0) n (%) | Hepatic function abnormal (drug-related adverse event) [3]: 0 (0) n (%) | Muscular weakness (drug-related adverse event) [3]: 0 (0) n (%) | Myalgia (drug-related adverse event) [3]: 0 (0) n (%) | Nausea (drug-related adverse event) [3]: 0 (0) n (%) | Pyrexia (drug-related adverse event) [3]: 0 (0) n (%) | Vomiting (drug-related adverse event) [3]: 0 (0) n (%) | Blood creatine kinase increased (drug-related adverse event) [4]: 3 (38) n (%) | Decreased appetite (drug-related adverse event) [4]: 3 (38) n (%) | Diarrhea (drug-related adverse event) [4]: 1 (13) n (%) | Dizziness (drug-related adverse event) [4]: 1 (13) n (%) | Dysgeusia (drug-related adverse event) [4]: 3 (38) n (%) | Fatigue (drug-related adverse event) [4]: 1 (13) n (%) | Hepatic function abnormal (drug-related adverse event) [4]: 2 (25) n (%) | Muscular weakness (drug-related adverse event) [4]: 1 (13) n (%) | Myalgia (drug-related adverse event) [4]: 3 (38) n (%) | Nausea (drug-related adverse event) [4]: 3 (38) n (%) | Pyrexia (drug-related adverse event) [4]: 1 (13) n (%) | Vomiting (drug-related adverse event) [4]: 2 (25) n (%) | Blood creatine kinase increased (drug-related adverse event) [5]: 0 (0) n (%) | Decreased appetite (drug-related adverse event) [5]: 0 (0) n (%) | Diarrhea (drug-related adverse event) [5]: 0 (0) n (%) | Dizziness (drug-related adverse event) [5]: 0 (0) n (%) | Dysgeusia (drug-related adverse event) [5]: 0 (0) n (%) | Fatigue (drug-related adverse event) [5]: 0 (0) n (%) | Hepatic function abnormal (drug-related adverse event) [5]: 1 (13) n (%) | Muscular weakness (drug-related adverse event) [5]: 0 (0) n (%) | Myalgia (drug-related adverse event) [5]: 1 (13) n (%) | Nausea (drug-related adverse event) [5]: 0 (0) n (%) | Pyrexia (drug-related adverse event) [5]: 0 (0) n (%) | Vomiting (drug-related adverse event) [5]: 0 (0) n (%) | Blood creatine kinase increased (drug-related adverse event) [6]: 1 (13) n (%) | Decreased appetite (drug-related adverse event) [6]: 0 (0) n (%) | Diarrhea (drug-related adverse event) [6]: 0 (0) n (%) | Dizziness (drug-related adverse event) [6]: 0 (0) n (%) | Dysgeusia (drug-related adverse event) [6]: 0 (0) n (%) | Fatigue (drug-related adverse event) [6]: 0 (0) n (%) | Hepatic function abnormal (drug-related adverse event) [6]: 0 (0) n (%) | Muscular weakness (drug-related adverse event) [6]: 0 (0) n (%) | Myalgia (drug-related adverse event) [6]: 0 (0) n (%) | Nausea (drug-related adverse event) [6]: 0 (0) n (%) | Pyrexia (drug-related adverse event) [6]: 0 (0) n (%) | Vomiting (drug-related adverse event) [6]: 0 (0) n (%) | DLT in cycle 1 (creatine kinase elevation) (group 2, 800 mg): single DLT | Blood creatine kinase increased (drug-related adverse event) [7]: 3 (75) n (%) | Decreased appetite (drug-related adverse event) [7]: 2 (50) n (%) | Diarrhea (drug-related adverse event) [7]: 1 (25) n (%) | Dizziness (drug-related adverse event) [7]: 1 (25) n (%) | Dysgeusia (drug-related adverse event) [7]: 1 (25) n (%) | Fatigue (drug-related adverse event) [7]: 3 (75) n (%) | Hepatic function abnormal (drug-related adverse event) [7]: 3 (75) n (%) | Muscular weakness (drug-related adverse event) [7]: 3 (75) n (%) | Myalgia (drug-related adverse event) [7]: 3 (75) n (%) | Nausea (drug-related adverse event) [7]: 2 (50) n (%) | Pyrexia (drug-related adverse event) [7]: 1 (25) n (%) | Vomiting (drug-related adverse event) [7]: 1 (25) n (%) | Blood creatine kinase increased (drug-related adverse event) [8]: 0 (0) n (%) | Decreased appetite (drug-related adverse event) [8]: 1 (25) n (%) | Diarrhea (drug-related adverse event) [8]: 0 (0) n (%) | Dizziness (drug-related adverse event) [8]: 0 (0) n (%) | Dysgeusia (drug-related adverse event) [8]: 0 (0) n (%) | Fatigue (drug-related adverse event) [8]: 2 (50) n (%) | Hepatic function abnormal (drug-related adverse event) [8]: 2 (50) n (%) | Muscular weakness (drug-related adverse event) [8]: 2 (50) n (%) | Myalgia (drug-related adverse event) [8]: 1 (25) n (%) | Nausea (drug-related adverse event) [8]: 0 (0) n (%) | Pyrexia (drug-related adverse event) [8]: 0 (0) n (%) | Vomiting (drug-related adverse event) [8]: 0 (0) n (%) | Blood creatine kinase increased (drug-related adverse event) [9]: 2 (50) n (%) | Decreased appetite (drug-related adverse event) [9]: 0 (0) n (%) | Diarrhea (drug-related adverse event) [9]: 0 (0) n (%) | Dizziness (drug-related adverse event) [9]: 0 (0) n (%) | Dysgeusia (drug-related adverse event) [9]: 0 (0) n (%) | Fatigue (drug-related adverse event) [9]: 0 (0) n (%) | Hepatic function abnormal (drug-related adverse event) [9]: 0 (0) n (%) | Muscular weakness (drug-related adverse event) [9]: 0 (0) n (%) | Myalgia (drug-related adverse event) [9]: 0 (0) n (%) | Nausea (drug-related adverse event) [9]: 0 (0) n (%) | Pyrexia (drug-related adverse event) [9]: 0 (0) n (%) | Vomiting (drug-related adverse event) [9]: 0 (0) n (%) | Blood creatine kinase increased (drug-related adverse event) [10]: 12 (50) n (%) | Decreased appetite (drug-related adverse event) [10]: 5 (21) n (%) | Diarrhea (drug-related adverse event) [10]: 2 (8) n (%) | Dizziness (drug-related adverse event) [10]: 2 (8) n (%) | Dysgeusia (drug-related adverse event) [10]: 6 (25) n (%) | Fatigue (drug-related adverse event) [10]: 8 (33) n (%) | Hepatic function abnormal (drug-related adverse event) [10]: 7 (29) n (%) | Muscular weakness (drug-related adverse event) [10]: 4 (17) n (%) | Myalgia (drug-related adverse event) [10]: 8 (33) n (%) | Nausea (drug-related adverse event) [10]: 5 (21) n (%) | Pyrexia (drug-related adverse event) [10]: 2 (8) n (%) | Vomiting (drug-related adverse event) [10]: 3 (13) n (%) | Blood creatine kinase increased (drug-related adverse event) [11]: 1 (4) n (%) | Decreased appetite (drug-related adverse event) [11]: 1 (4) n (%) | Diarrhea (drug-related adverse event) [11]: 0 (0) n (%) | Dizziness (drug-related adverse event) [11]: 0 (0) n (%) | Dysgeusia (drug-related adverse event) [11]: 0 (0) n (%) | Fatigue (drug-related adverse event) [11]: 2 (8) n (%) | Hepatic function abnormal (drug-related adverse event) [11]: 3 (13) n (%) | Muscular weakness (drug-related adverse event) [11]: 2 (8) n (%) | Myalgia (drug-related adverse event) [11]: 2 (8) n (%) | Nausea (drug-related adverse event) [11]: 0 (0) n (%) | Pyrexia (drug-related adverse event) [11]: 0 (0) n (%) | Vomiting (drug-related adverse event) [11]: 0 (0) n (%) | Blood creatine kinase increased (drug-related adverse event) [12]: 4 (17) n (%) | Decreased appetite (drug-related adverse event) [12]: 0 (0) n (%) | Diarrhea (drug-related adverse event) [12]: 0 (0) n (%) | Dizziness (drug-related adverse event) [12]: 0 (0) n (%) | Dysgeusia (drug-related adverse event) [12]: 0 (0) n (%) | Fatigue (drug-related adverse event) [12]: 0 (0) n (%) | Hepatic function abnormal (drug-related adverse event) [12]: 0 (0) n (%) | Muscular weakness (drug-related adverse event) [12]: 0 (0) n (%) | Myalgia (drug-related adverse event) [12]: 0 (0) n (%) | Nausea (drug-related adverse event) [12]: 0 (0) n (%) | Pyrexia (drug-related adverse event) [12]: 0 (0) n (%) | Vomiting (drug-related adverse event) [12]: 0 (0) n (%) | Maximum tolerated dose (MTD) (group 2, Bayesian logistic regression model, all grade 3 or 4 blood CK elevation incidents): 600 mg q.d. | Drug-related AE: abnormal hepatic function (group 2, all doses): 29% | Drug-related AE: fatigue (group 2, all doses): 33% | Drug-related AE: increase in CK levels (group 2, all doses): 50% | Drug-related AE: myalgia (group 2, all doses): 33% | Patients with at least one AE suspected to be related to sonidegib (group 2, n = 18): 75% | Patients with SAEs that led to drug discontinuation (in each group): four | Time to recovery of CK after interruption of drug (most cases): 1 month | Renal impairment or renal failure (patients with grade 3 or 4 CK elevation and high blood myoglobin): no patients experienced renal impairment or renal failure | CK re-elevation after restart with a 200 mg dose (three patients at 400 mg interrupted for grade 3 CK elevation): not observed
